Test results from article PMC2900633 (Bioorganic & medicinal chemistry, 2008).

Tests used:
[1] = test system: PC3 cells; test: Endogenous PS exposure, Annexin V-FITC flow cytometry; format: cell-based; settings: scramblase 100 μM, 37°C, 2 hours, background value 2 %
In short: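 PC3 cells were grown in Ham's F-12K with 10% FBS at 37°C, 5% CO2. At 90% confluency they were PBS-washed, trypsinised and resuspended in TES buffer at 1 × 10^5 cells/mL. Test compound (100 μM, from DMSO stock) was added for 2 h at 37°C. Cells were then stained in binding buffer with Annexin V-FITC plus 7AAD (500 ng/mL) for 15 min at 37°C. Flow cytometry excluded 7AAD-positive cells. Three independent experiments were run.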

[2] = test system: erythrocytes; settings: raised from 1 %, previous work, ref 8f; cited from earlier work
[3] = test system: LNCaP cells; test: MTT assay, LNCaP cells; format: cell-based; settings: 24 h, ±10 μM
[4] = test system: Jurkat, PC3 and LNCaP cells; test: MTT assay, statements over all three cell lines; format: cell-based

Row | Structure (SMILES) | fraction of Annexin-stained cells [1] [%] | fraction of Annexin-stained cells, erythrocytes [2] [%] | LD50, LNCaP cells [3] [µM] | LD50 (effect on mitochondrial reductase activity) [4] [µM]
1 | Cc1ccc(S(=O)(=O)NCCN(CCNC(=O)Nc2ccc([N+](=O)[O-])cc2)CCNS(=O)(=O)c2ccc(C)cc2)cc1 [scramblase 2] | < 5 | 34 |  | 
2 | Cc1ccc(S(=O)(=O)NCCN(CCNC(=O)Nc2ccc(C(F)(F)F)cc2)CCNS(=O)(=O)c2ccc(C)cc2)cc1 [scramblase 5] | 10 |  |  | 
3 | Cc1ccc(S(=O)(=O)NCCN(CCNC(=O)Nc2ccc(C(C)C)cc2)CCNS(=O)(=O)c2ccc(C)cc2)cc1 [scramblase 9] | < 5 |  |  | 
4 | Cc1ccc(S(=O)(=O)NCCN(CCNC(=O)[C@H](N)Cc2ccccc2)CCNS(=O)(=O)c2ccc(C)cc2)cc1.Cl [scramblase 15] |  |  | 40 | > 15
5 | Cc1ccc(S(=O)(=O)NCCN(CCNCc2ccccc2)CCNS(=O)(=O)c2ccc(C)cc2)cc1 [scramblase 16] |  |  | 40 | > 15
6 | Cc1ccc(S(=O)(=O)NCCN(CCNC(=S)Nc2ccc(Cl)cc2)CCNS(=O)(=O)c2ccc(C)cc2)cc1 [scramblase 14] |  |  | 15 | > 15
